# From ChEMBL document CHEMBL5303300, “EUbOPEN Chemogenomics Library - Multiplex” (2023)
# Where “and” joins values, the source holds several entries; their conditions need not be identical. Identical values can stand only once.
# Experiments:
# Type in all cases: toxicity, cell-based
# [1] = tested on: HEK-293T; assay: Multiplex assay against HEK293T; settings: human, number of replicates 2
# How it was run: (§1)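 Cells stained live at seeding with Hoechst33342, BioTracker Green Microtubule Cytoskeleton Dye, MitoTracker Red and Annexin V Alexa Fluor 680 were imaged on a CQ1 microscope at 37°C and 5% CO2 after compound addition. Their classification by CellPathfinder machine-learning gating ran from Hoechst high-intensity objects versus normal cells, to healthy, pyknosed or fragmented nuclei among normal cells, to mitotic or apoptotic among pyknosed cells. Tubulin, mitochondrial-mass and membrane-permeability phenotypes are per cents of healthy-nucleus cells.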
# [2] = tested on: U2OS; assay: Multiplex assay against U2OS; settings: human, number of replicates 2; how it was run: as §1
# [3] = tested on: Fibroblast; assay: Multiplex assay against human fibroblast; settings: number of replicates 2; how it was run: as §1
# [4] = 12 h, 1 µM, compound concentration 1 uM
# [5] = 12 h, 10 µM, compound concentration 10 uM
# [6] = 24 h, 1 µM, compound concentration 1 uM
# [7] = 24 h, 10 µM, compound concentration 10 uM
# [8] = 48 h, 1 µM, compound concentration 1 uM
# [9] = 48 h, 10 µM, compound concentration 10 uM
smiles,measurement,setting,value
CCn1c(-c2nonc2N)nc2cncc(C(=O)N3CC[C@H](N)C3)c21.Cl,Population Apoptotic (%),[1]; [4],31% and 33%
same,Population Fragmented Nuclei (%),[1]; [4],2%
same,Population Healthy Nuclei (%),[1]; [4],81% and 83%
same,Population Hoechst High Intensity Objects (%),[1]; [4],7% and 5%
same,Population Membrane Permeable-Phenotype (%),[1]; [4],4% and 1%
same,Population Mitochondria Different-Phenotype (%),[1]; [4],10% and 8%
same,Population Mitotic Cells (%),[1]; [4],68% and 66%
same,Population Normal (%),[1]; [4],92% and 94%
same,Population Pyknosed Nuclei (%),[1]; [4],16% and 14%
same,Population Tubulin-Different-Phenotype (%),[1]; [4],33% and 38%
same,Total Cell Count,[1]; [4],694 and 685
same,Population Apoptotic (%),[1]; [5],21% and 43%
same,Population Fragmented Nuclei (%),[1]; [5],2%
same,Population Healthy Nuclei (%),[1]; [5],84% and 78%
same,Population Hoechst High Intensity Objects (%),[1]; [5],5% and 4%
same,Population Membrane Permeable-Phenotype (%),[1]; [5],1% and 0%
same,Population Mitochondria Different-Phenotype (%),[1]; [5],12% and 15%
same,Population Mitotic Cells (%),[1]; [5],78% and 56%
same,Population Normal (%),[1]; [5],94% and 95%
same,Population Pyknosed Nuclei (%),[1]; [5],13% and 19%
same,Population Tubulin-Different-Phenotype (%),[1]; [5],38% and 31%
same,Total Cell Count,[1]; [5],716 and 454
same,Population Apoptotic (%),[1]; [6],46% and 37%
same,Population Fragmented Nuclei (%),[1]; [6],3%
same,Population Healthy Nuclei (%),[1]; [6],84% and 86%
same,Population Hoechst High Intensity Objects (%),[1]; [6],6% and 5%
same,Population Membrane Permeable-Phenotype (%),[1]; [6],2%
same,Population Mitochondria Different-Phenotype (%),[1]; [6],2% and 3%
same,Population Mitotic Cells (%),[1]; [6],53% and 62%
same,Population Normal (%),[1]; [6],93% and 94%
same,Population Pyknosed Nuclei (%),[1]; [6],11% and 9%
same,Population Tubulin-Different-Phenotype (%),[1]; [6],12% and 20%
same,Total Cell Count,[1]; [6],994 and 875
same,Population Apoptotic (%),[1]; [7],30% and 53%
same,Population Fragmented Nuclei (%),[1]; [7],2% and 1%
same,Population Healthy Nuclei (%),[1]; [7],86% and 79%
same,Population Hoechst High Intensity Objects (%),[1]; [7],8% and 7%
same,Population Membrane Permeable-Phenotype (%),[1]; [7],1%
same,Population Mitochondria Different-Phenotype (%),[1]; [7],12% and 16%
same,Population Mitotic Cells (%),[1]; [7],69% and 46%
same,Population Normal (%),[1]; [7],91% and 92%
same,Population Pyknosed Nuclei (%),[1]; [7],10% and 18%
same,Population Tubulin-Different-Phenotype (%),[1]; [7],36% and 34%
same,Total Cell Count,[1]; [7],751 and 447
same,Population Apoptotic (%),[1]; [8],9% and 19%
same,Population Fragmented Nuclei (%),[1]; [8],9% and 8%
same,Population Healthy Nuclei (%),[1]; [8],86% and 87%
same,Population Hoechst High Intensity Objects (%),[1]; [8],10% and 9%
same,Population Membrane Permeable-Phenotype (%),[1]; [8],3%
same,Population Mitochondria Different-Phenotype (%),[1]; [8],0%
same,Population Mitotic Cells (%),[1]; [8],90% and 80%
same,Population Normal (%),[1]; [8],89% and 90%
same,Population Pyknosed Nuclei (%),[1]; [8],3% and 4%
same,Population Tubulin-Different-Phenotype (%),[1]; [8],11% and 10%
same,Total Cell Count,[1]; [8],1942 and 1388
same,Population Apoptotic (%),[1]; [9],51% and 57%
same,Population Fragmented Nuclei (%),[1]; [9],7% and 3%
same,Population Healthy Nuclei (%),[1]; [9],87% and 84%
same,Population Hoechst High Intensity Objects (%),[1]; [9],11%
same,Population Membrane Permeable-Phenotype (%),[1]; [9],2% and 1%
same,Population Mitochondria Different-Phenotype (%),[1]; [9],4% and 7%
same,Population Mitotic Cells (%),[1]; [9],48% and 42%
same,Population Normal (%),[1]; [9],88%
same,Population Pyknosed Nuclei (%),[1]; [9],5% and 12%
same,Population Tubulin-Different-Phenotype (%),[1]; [9],28% and 30%
same,Total Cell Count,[1]; [9],917 and 468
same,Population Apoptotic (%),[2]; [4],50% and 90%
same,Population Fragmented Nuclei (%),[2]; [4],13% and 3%
same,Population Healthy Nuclei (%),[2]; [4],73% and 87%
same,Population Hoechst High Intensity Objects (%),[2]; [4],0%
same,Population Membrane Permeable-Phenotype (%),[2]; [4],0% and 1%
same,Population Mitochondria Different-Phenotype (%),[2]; [4],4% and 0%
same,Population Normal (%),[2]; [4],100%
same,Population Pyknosed Nuclei (%),[2]; [4],13% and 9%
same,Population Tubulin-Different-Phenotype (%),[2]; [4],72% and 77%
same,Population Apoptotic (%),[2]; [5],75% and 35%
same,Population Healthy Nuclei (%),[2]; [5],69% and 78%
same,Population Hoechst High Intensity Objects (%),[2]; [5],0%
same,Population Membrane Permeable-Phenotype (%),[2]; [5],5% and 0%
same,Population Mitochondria Different-Phenotype (%),[2]; [5],0%
same,Population Mitotic Cells (%),[2]; [5],25% and 64%
same,Population Normal (%),[2]; [5],100%
same,Population Pyknosed Nuclei (%),[2]; [5],8% and 16%
same,Population Tubulin-Different-Phenotype (%),[2]; [5],67% and 87%
same,Population Apoptotic (%),[2]; [6],80% and 96%
same,Population Fragmented Nuclei (%),[2]; [6],5% and 3%
same,Population Healthy Nuclei (%),[2]; [6],80% and 87%
same,Population Hoechst High Intensity Objects (%),[2]; [6],0%
same,Population Membrane Permeable-Phenotype (%),[2]; [6],7% and 0%
same,Population Mitochondria Different-Phenotype (%),[2]; [6],3% and 1%
same,Population Normal (%),[2]; [6],100%
same,Population Pyknosed Nuclei (%),[2]; [6],14% and 9%
same,Population Tubulin-Different-Phenotype (%),[2]; [6],71% and 79%
same,Population Apoptotic (%),[2]; [7],55% and 57%
same,Population Fragmented Nuclei (%),[2]; [7],17% and 8%
same,Population Healthy Nuclei (%),[2]; [7],67% and 77%
same,Population Hoechst High Intensity Objects (%),[2]; [7],0%
same,Population Membrane Permeable-Phenotype (%),[2]; [7],2% and 3%
same,Population Mitochondria Different-Phenotype (%),[2]; [7],0% and 1%
same,Population Mitotic Cells (%),[2]; [7],44% and 42%
same,Population Normal (%),[2]; [7],100%
same,Population Pyknosed Nuclei (%),[2]; [7],15% and 14%
same,Population Tubulin-Different-Phenotype (%),[2]; [7],79% and 89%
same,Population Apoptotic (%),[2]; [8],60% and 82%
same,Population Healthy Nuclei (%),[2]; [8],71% and 89%
same,Population Hoechst High Intensity Objects (%),[2]; [8],0%
same,Population Membrane Permeable-Phenotype (%),[2]; [8],7% and 1%
same,Population Mitochondria Different-Phenotype (%),[2]; [8],2% and 0%
same,Population Mitotic Cells (%),[2]; [8],40% and 17%
same,Population Normal (%),[2]; [8],100%
same,Population Pyknosed Nuclei (%),[2]; [8],9% and 6%
same,Population Tubulin-Different-Phenotype (%),[2]; [8],76% and 81%
same,Population Apoptotic (%),[2]; [9],75% and 74%
same,Population Fragmented Nuclei (%),[2]; [9],15% and 5%
same,Population Healthy Nuclei (%),[2]; [9],69% and 79%
same,Population Hoechst High Intensity Objects (%),[2]; [9],0%
same,Population Membrane Permeable-Phenotype (%),[2]; [9],3% and 4%
same,Population Mitochondria Different-Phenotype (%),[2]; [9],0%
same,Population Mitotic Cells (%),[2]; [9],25%
same,Population Normal (%),[2]; [9],100% and 99%
same,Population Pyknosed Nuclei (%),[2]; [9],15%
same,Population Tubulin-Different-Phenotype (%),[2]; [9],68% and 91%
same,Population Apoptotic (%),[3]; [4],33% and 45%
same,Population Fragmented Nuclei (%),[3]; [4],6% and 11%
same,Population Healthy Nuclei (%),[3]; [4],73% and 74%
same,Population Hoechst High Intensity Objects (%),[3]; [4],0%
same,Population Membrane Permeable-Phenotype (%),[3]; [4],6% and 1%
same,Population Mitochondria Different-Phenotype (%),[3]; [4],0% and 1%
same,Population Mitotic Cells (%),[3]; [4],66% and 54%
same,Population Normal (%),[3]; [4],100%
same,Population Pyknosed Nuclei (%),[3]; [4],19% and 13%
same,Population Tubulin-Different-Phenotype (%),[3]; [4],2% and 4%
same,Total Cell Count,[3]; [4],202 and 240
same,Population Apoptotic (%),[3]; [5],9% and 19%
same,Population Fragmented Nuclei (%),[3]; [5],6% and 12%
same,Population Healthy Nuclei (%),[3]; [5],65% and 67%
same,Population Hoechst High Intensity Objects (%),[3]; [5],0%
same,Population Membrane Permeable-Phenotype (%),[3]; [5],3% and 1%
same,Population Mitochondria Different-Phenotype (%),[3]; [5],1% and 2%
same,Population Mitotic Cells (%),[3]; [5],90% and 80%
same,Population Normal (%),[3]; [5],99% and 100%
same,Population Pyknosed Nuclei (%),[3]; [5],28% and 20%
same,Population Tubulin-Different-Phenotype (%),[3]; [5],11% and 6%
same,Total Cell Count,[3]; [5],196 and 295
same,Population Apoptotic (%),[3]; [6],50% and 69%
same,Population Fragmented Nuclei (%),[3]; [6],4% and 10%
same,Population Healthy Nuclei (%),[3]; [6],83% and 78%
same,Population Hoechst High Intensity Objects (%),[3]; [6],0%
same,Population Membrane Permeable-Phenotype (%),[3]; [6],4% and 2%
same,Population Mitochondria Different-Phenotype (%),[3]; [6],0%
same,Population Mitotic Cells (%),[3]; [6],50% and 30%
same,Population Normal (%),[3]; [6],100%
same,Population Pyknosed Nuclei (%),[3]; [6],11%
same,Population Tubulin-Different-Phenotype (%),[3]; [6],2% and 5%
same,Total Cell Count,[3]; [6],191 and 224
same,Population Apoptotic (%),[3]; [7],23%
same,Population Fragmented Nuclei (%),[3]; [7],8% and 10%
same,Population Healthy Nuclei (%),[3]; [7],76% and 77%
same,Population Hoechst High Intensity Objects (%),[3]; [7],0%
same,Population Membrane Permeable-Phenotype (%),[3]; [7],2% and 0%
same,Population Mitochondria Different-Phenotype (%),[3]; [7],4% and 2%
same,Population Mitotic Cells (%),[3]; [7],76%
same,Population Normal (%),[3]; [7],100%
same,Population Pyknosed Nuclei (%),[3]; [7],15% and 11%
same,Population Tubulin-Different-Phenotype (%),[3]; [7],10% and 3%
same,Total Cell Count,[3]; [7],196 and 266
same,Population Apoptotic (%),[3]; [8],86% and 66%
same,Population Fragmented Nuclei (%),[3]; [8],6% and 10%
same,Population Healthy Nuclei (%),[3]; [8],85%
same,Population Hoechst High Intensity Objects (%),[3]; [8],0%
same,Population Membrane Permeable-Phenotype (%),[3]; [8],3% and 2%
same,Population Mitochondria Different-Phenotype (%),[3]; [8],0%
same,Population Mitotic Cells (%),[3]; [8],13% and 33%
same,Population Normal (%),[3]; [8],100%
same,Population Pyknosed Nuclei (%),[3]; [8],7% and 4%
same,Population Tubulin-Different-Phenotype (%),[3]; [8],1% and 3%
same,Total Cell Count,[3]; [8],196 and 220
same,Population Apoptotic (%),[3]; [9],57% and 69%
same,Population Fragmented Nuclei (%),[3]; [9],11% and 9%
same,Population Healthy Nuclei (%),[3]; [9],72% and 80%
same,Population Hoechst High Intensity Objects (%),[3]; [9],0%
same,Population Membrane Permeable-Phenotype (%),[3]; [9],2% and 1%
same,Population Mitochondria Different-Phenotype (%),[3]; [9],0%
same,Population Mitotic Cells (%),[3]; [9],42% and 30%
same,Population Normal (%),[3]; [9],100% and 99%
same,Population Pyknosed Nuclei (%),[3]; [9],15% and 9%
same,Population Tubulin-Different-Phenotype (%),[3]; [9],2% and 3%
same,Total Cell Count,[3]; [9],184 and 264
